Activity calls are given as the source filed them. No cut-off for these calls is given here.
What was measured:
[1] = Inhibition of TNFalpha-induced NF-kappaB activation in human A549 cells after 30 mins by luciferase reporter gene assay; format: cell-based; details: A549, 0.5 h
In short: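 A549/NF-κB-luc reporter cells trypsinized, seeded at 5000 cells/well and left 24 h to attach. Compound in complete growth medium added 30 min before TNF-α (1:667 dilution in 1× PBS). After a further 7 h, Bright-Glo luciferin reagent added and luciferase activity read 2 min later.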

MCF7 [2] = assay: Cytotoxicity against human MCF7 cells assessed as growth inhibition at 5 uM after 72 hrs by alamar blue assay; format: functional; details: for inhibition of growth at 5 µM: MCF7, 72 h, read-out: GI
MCF7 [3] = assay: Growth inhibition in human MCF7 cells after 72 hrs by alamar blue assay; format: functional; details: MCF7, 72 h
In short: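 MCF-7 cells from exponential-phase culture re-suspended in RPMI1640 with 10% FBS, adjusted to 10⁵ cells/mL and plated in 96-well plates. Compounds from 10 mM DMSO stocks were added in fresh medium across varying concentrations. Cells were grown a further 72 h, then alamarBlue was added as read-out.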

DU-145 = assay: Growth inhibition in human DU145 cells after 72 hrs by alamar blue assay; format: functional; details: DU-145, 72 h
In short: (§1)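 Cells harvested from exponential-phase culture and resuspended at 10⁵ cells/mL in growth medium with 10% FBS (RPMI1640, EMEM or DMEM; the DMEM also held penicillin, streptomycin and hygromycin), seeded in 96-well plates. Compounds from 10 mM DMSO stocks added in fresh medium across varying concentrations. Cultures grown a further 72 h, then alamarBlue added as read-out.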

A549 = assay: Growth inhibition in human A549 cells after 72 hrs by alamar blue assay; format: functional; details: A549, 72 h; in short: as §1

Row | Compound | GI50 (MCF7 [3]) [nM] | growth inhibition (GI) (MCF7 [2]) | further results
1 | COc1ccccc1CN1CCc2c(c3cc(OC)c(OC)cc3c3cc(OC)c(OC)cc23)C1 | 600 | – | IC50 [1]: 15 µM; inhibition of growth at 5 µM (MCF7 [2]): 90%; GI50 (DU-145): 1500 nM; GI50 (A549): 1600 nM
2 | COc1cc2c3c(c4cc(OC)c(OC)cc4c2cc1OC)CN(Cc1cc(C)on1)CC3 | – | Active | –
3 | COc1cc2c3c(c4cc(OC)c(OC)cc4c2cc1OC)CN(Cc1ccc([N+](=O)[O-])cc1)CC3 | – | Active | –
4 | COc1cc2c3c(c4cc(OC)c(OC)cc4c2cc1OC)CN1CCC[C@@H]1C3 [TYLOPHORINE] | 32 | – | –
5 | COc1cc2c3c(c4cc(OC)c(OC)cc4c2cc1OC)CN(CCN)CC3 | – | inactive | –
6 | COc1cc2c3c(c4cc(OC)c(OC)cc4c2cc1OC)CN(Cc1ccccc1O)CC3 | – | Active | –
7 | COc1cc2c3c(c4cc(OC)c(OC)cc4c2cc1OC)CN(Cc1ccc(CO)o1)CC3 | – | Active | –
8 | COc1cc2c3c(c4cc(OC)c(OC)cc4c2cc1OC)CN1CCC[C@H]1C3 [(S)-TYLOPHORINE] | 42 | – | –
9 | COc1cc2c3c(c4cc(OC)c(OC)cc4c2cc1OC)CN(Cc1cccc(OC)c1O)CC3 | 3000 | Active | IC50 [1]: 18.9 µM; GI50 (DU-145): 2100 nM; GI50 (A549): 2100 nM
10 | COc1cc2c3c(c4cc(OC)c(OC)cc4c2cc1OC)CNCC3 | – | – | inhibition of growth at 5 µM (MCF7 [2]): 50%
11 | COc1cc2c3c(c4cc(OC)c(OC)cc4c2cc1OC)CN(Cc1c(OC)cccc1OC)CC3 | – | inactive | –
12 | COc1ccc(CN2CCc3c(c4cc(OC)c(OC)cc4c4cc(OC)c(OC)cc34)C2)cc1 | – | Active | –
13 | COc1cc2c3c(c4cc(OC)c(OC)cc4c2cc1OC)CN(C)CC3 | – | – | inhibition of growth at 5 µM (MCF7 [2]): 50%
14 | COc1cc2c3c(c4cc(OC)c(OC)cc4c2cc1OC)CN(Cc1ccccc1)CC3 | – | inactive | –
15 | COc1cc2c3c(c4cc(OC)c(OC)cc4c2cc1OC)CN1CCCC1C3 (racemic) [(+/-)-TYLOPHORINE] | 42 | – | IC50 [1]: 0.03 µM; GI50 (DU-145): 71 nM; GI50 (A549): 45 nM

Reference: ChEMBL document CHEMBL2146474, “Synthesis and evaluation of the anti-proliferative and NF-κB activities of a library of simplified tylophorine analogs” (Bioorg Med Chem, 2012)
